{"source": "paper PMC3603146", "about": "(Nature structural & molecular biology, 2012)", "molecules": {"B1": {"name": "wild type PHF1: full length hPHF1 expressed in HEK293T (HA-tag) or K562 cells (Flag) (protein, UniProt O43189 1-567, looked up)", "chain": "MAQPPRLSRSGASSLWDPASPAPTSGPRPRLWEGQDVLARWTDGLLYLGTIKKVDSAREVCLVQFEDDSQFLVLWKDISPAALPGEELLCCVCRSETVVPGNRLVSCEKCRHAYHQDCHVPRAPAPGEGEGTSWVCRQCVFAIATKRGGALKKGPYARAMLGMKLSLPYGLKGLDWDAGHLSNRQQSYCYCGGPGEWNLKMLQCRSCLQWFHEACTQCLSKPLLYGDRFYEFECCVCRGGPEKVRRLQLRWVDVAHLVLYHLSVCCKKKYFDFDREILPFTSENWDSLLLGELSDTPKGERSSRLLSALNSHKDRFISGREIKKRKCLFGLHARMPPPVEPPTGDGALTSFPSGQGPGGGVSRPLGKRRRPEPEPLRRRQKGKVEELGPPSAVRNQPEPQEQRERAHLQRALQASVSPPSPSPNQSYQGSSGYNFRPTDARCLPSSPIRMFASFHPSASTAGTSGDSGPPDRSPLELHIGFPTDIPKSAPHSMTASSSSVSSPSPGLPRRSAPPSPLCRSLSPGTGGGVRGGVGYLSRGDPVRVLARRVRPDGSVQYLVEWGGGGIF", "modifications": "full-length HA or Flag tag"}, "B2": {"name": "W41A: PHF1 mutant impaired in H3K36me3 binding; HA-tagged, GFP-fusion or in Flag-PHF1-PRC2 complex according to the test (protein, UniProt O43189 1-567, looked up, variant W41A)", "PHD finger protein 1": "B1 chain with W41A", "modifications": "HA, GFP or Flag tag"}, "B3": {"name": "Y47A: PHF1 mutant impaired in H3K36me3 binding; HA-tagged, GFP-fusion or in Flag-PHF1-PRC2 complex according to the test (protein, UniProt O43189 1-567, looked up, variant Y47A)", "PHD finger protein 1": "B1 chain with Y47A", "modifications": "HA, GFP or Flag tag"}, "B4": {"name": "Flag-PHF1: Flag-tagged PHF1 stably expressed in mouse ES cells (protein, UniProt Q9Z1B8 1-559, looked up)", "PHD finger protein 1": "MAQLPRLSRLGAPSLWDPASPAPTSGPRPRLWEGQDVLARWTDGLLYLGTIKKVDSAREVCLVQFEDDSQFLVLWKDISPAALPGEELLCCVCRSETVVPGNRLVSCEKCRHAYHQDCHVPRAPAPGEGEGASWVCRQCVFAIATKRGGALKKGPYARAMLGMKLSLPYGLKGLDWDAGHLSNRQQSYCYCGGPGEWNLKMLQCRSCLQWFHEACTQCLSKPLLYGDRFYEFECCVCRGGPEKVRRLQLRWVDVAHLVLYHLSVCCKKKYFDFDREILPFTSENWDSLLLGELSDTPKGERSSQLLSALNSHKDRFISGREIKKRKCLFGLHARTPPPVELLTGDGAPTSFPSGQGPGGGVSRPLGKRWRSEPEPLRRRQKGKVEELGPPTAAHSRHGSREQRALQASVSPPPPSPNQSYEGSSGYNFRPTDARCLPSSPIRMFASFHPSASTAGTSGDSEPPDRSPLGLHIGFPTDTPKSSPHSVTASSSSVPALTPGFSRHSPPSPLCRSLSPGTGGGVRGGVSYLSRGDPVRVLARRVRPDGSVQYLVEWGGGGIF", "modifications": "Flag tag"}}, "key": {"PHF1 Tudor (WT)": {"molecular_target": "PHF1 Tudor (WT) (Homo sapiens, UniProt O43189)", "assay": "NMR 1H,15N HSQC titration of wild type PHF1 Tudor with histone peptides", "format": "binding", "conditions": "for NMR chemical shift / resonance perturbations in PHF1 Tudor: titration of unlabeled peptide into 15N-labeled wild type Tudor"}, "XRCC1": {"system": "XRCC1", "assay": "XRCC1 accumulation at single stranded breaks upon PARP1 inhibitor treatment", "format": "cell-based", "conditions": "low doses of radiation"}, "[1]": {"system": "poly (ADP-ribose) PAR polymer", "assay": "Poly", "format": "cell-based", "conditions": "Western analysis"}, "PHF1 Tudor W41A": {"molecular_target": "PHF1 Tudor W41A (Homo sapiens, UniProt O43189, W41A)", "sequence (O43189 14-87 W41A)": "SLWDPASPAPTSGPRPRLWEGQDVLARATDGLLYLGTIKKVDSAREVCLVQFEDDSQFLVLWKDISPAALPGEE", "assay": "NMR 1H,15N HSQC titration of PHF1 Tudor W41A mutant", "format": "binding", "conditions": "structure of the protein remained intact", "procedure,_shortened": "(§1)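 Uniformly 15N-labeled mutant PHF1 Tudor (residues 14–87) was GST-purified from E. coli BL21(DE3) pLysS grown in 15NH4Cl M9 (0.5 mM IPTG), tag-cleaved and size-exclusion purified. 1H,15N HSQC spectra were recorded at 600 MHz (cryoprobe) with increasing concentrations of 12-mer histone tail peptides. Kd came from nonlinear least-squares fitting of normalized chemical shift changes versus peptide and protein concentration.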"}, "PHF1 Tudor Y47A": {"molecular_target": "PHF1 Tudor Y47A (Homo sapiens, UniProt O43189, Y47A)", "sequence (O43189 14-87 Y47A)": "as the sequence (O43189 14-87 W41A) above, with A28W, Y34A counted along it", "assay": "NMR 1H,15N HSQC titration of PHF1 Tudor Y47A mutant", "format": "binding", "conditions": "structure of the protein remained intact", "procedure,_shortened": "as §1"}, "GST-fusion PHF1 Tudor": {"system": "GST-fusion PHF1 Tudor", "assay": "Pull-down of GST-fusion PHF1 Tudor with biotinylated histone peptides", "format": "binding, human", "conditions": "biotinylated peptides (H3K4, H3K9, unmodified H3: residues 1–21; H3K27, H3K36: residues 21–44), 50 mM Tris pH 7.5, 150 mM NaCl, 0.05% Nonidet P-40; anti-GST western", "procedure,_shortened": "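GST-tagged human PHF1 Tudor (residues 14–87) expressed in E. coli BL21(DE3) pLysS with 0.5 mM IPTG induction, purified on glutathione beads, eluted with 0.05 M reduced glutathione, then size exclusion. The protein was incubated with C-terminally biotinylated peptides (me1/me2/me3 forms) plus streptavidin beads. Beads were washed five times in binding buffer, and bound protein was detected with HRP-conjugated anti-GST monoclonal.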"}, "HEK293T cells": {"system": "HEK293T cells", "format": "cell-based", "conditions": "HA-tagged PHF1, 48 hours after transfection, compared with empty vector", "procedure,_shortened": "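HEK293T cells were grown in DMEM with 10% FBS and penicillin/streptomycin. They were transiently transfected using polyethylenimine with full-length human PHF1 (C-terminal HA tag, pIRES2-EGFP; wild type, W41A or Y47A) or empty plasmid as negative control. Whole-cell lysates were collected 48 h post-transfection for Western blot with rabbit antibodies to HA, histone H3, H3K27me3 and H3K36me3.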"}, "[2]": {"system": "MYT1 promoter, HEK293T cells", "assay": "ChIP at the MYT1 promoter in HEK293T cells", "format": "cell-based", "conditions": "upon overexpression of PHF1; normalized to H3", "procedure,_shortened": "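HEK293T cells were transiently transfected with empty vector, wild-type HA-PHF1 or W41A/Y47A mutants, then fixed 48 h later (1×10^7 cells, 1% formaldehyde, 14 min, room temperature). Chromatin was sonicated to ~500 bp and immunoprecipitated with 4 μg antibody and Protein A magnetic beads. qPCR was run in triplicate with 7 MYT1 primer sets (−1680 to 866 around TSS). Fold-enrichment = IgG-subtracted %Input ÷ that of reference gene PCLB4. Data are mean ± SD of three biological replicates.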"}, "[3]": {"system": "Oct4, Nanog, HoxA4 and HoxA11 promoters, mouse ES cells", "assay": "ChIP of H3K27me3 in mouse ES cells expressing Flag-PHF1", "format": "cell-based", "conditions": "stably expressing Flag-PHF1 vs empty vector; H3K27me3 to total H3; two experiments", "procedure,_shortened": "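Mouse ES cells (ww6), grown on fibroblasts or with recombinant LIF, transduced with virus carrying pRTF vector (empty or Flag-PHF1); Flag-PHF1 clones selected. ChIP on 500 μg cross-linked chromatin with anti-H3 or anti-H3K27me3; qPCR with primers near the transcription start site. H3K27me3 expressed as ratio to total H3 to correct for nucleosome density; two separate ChIP experiments.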"}}, "note": "Changes are numbered by the printed parent chain. Names may count otherwise. Square brackets hold non-standard residues; d marks the D form. Peptide text beside a SMILES is read from it. Lys(Me3) = C[N+](C)(C)CCCC[C@H](N)C(=O)O", "data": [{"molecule": "C[C@H](N)C(=O)N[C@@H](CCCNC(=N)N)C(=O)N[C@H](C(=O)N[C@@H](CCCC[N+](C)(C)C)C(=O)N[C@@H](CCC(N)=O)C(=O)N[C@H](C(=O)N[C@@H](C)C(=O)N[C@@H](CCCNC(=N)N)C(=O)N[C@@H](CCCCN)C(=O)N[C@@H](CO)C(=O)N[C@H](C(=O)NCC(=O)O)[C@@H](C)O)[C@@H](C)O)[C@@H](C)O", "note": "[H3K4me3]", "values": [{"measurement": "times weaker binding than H3K36me3 (trimethylated at other lysine residues)", "setting": "PHF1 Tudor (WT); relative to H3K36me3, ITC or NMR (Fig. 3a)", "value": "~8", "unit": "times"}, {"measurement": "NMR chemical shift / resonance perturbations in PHF1 Tudor", "setting": "PHF1 Tudor (WT)", "value": "slightly different patterns of chemical shift changes"}]}, {"molecule": "O=C(c1cc(Cc2n[nH]c(=O)c3ccccc23)ccc1F)N1CCN(C(=O)C2CC2)CC1", "note": "[AZD2281]", "values": [{"measurement": "accumulation of XRCC1 at single stranded breaks", "setting": "XRCC1", "value": "loss of accumulation"}, {"measurement": "poly (ADP-ribose) PAR polymer", "setting": "[1]", "value": "decrease in poly (ADP-ribose) PAR polymer"}]}, {"molecule": "CC(C)[C@H](NC(=O)CNC(=O)CNC(=O)[C@@H](NC(=O)[C@H](C)N)[C@@H](C)O)C(=O)N[C@@H](CCCC[N+](C)(C)C)C(=O)N[C@@H](CCCCN)C(=O)N1CCC[C@H]1C(=O)N[C@@H](Cc1c[nH]cn1)C(=O)N[C@@H](CCCNC(=N)N)C(=O)O", "note": "[H3K36me3] (H-ATGGV[Lys(Me3)]KPHR-OH; N-terminus and C-terminus assumed)", "values": [{"measurement": "NMR chemical shift / resonance perturbations in PHF1 Tudor", "setting": "PHF1 Tudor (WT)", "value": "large chemical shift perturbations"}, {"measurement": "effect of W41A substitution on binding to H3K36me3", "setting": "PHF1 Tudor W41A", "value": "disrupted binding"}, {"measurement": "effect of Y47A substitution on binding to H3K36me3", "setting": "PHF1 Tudor Y47A", "value": "disrupted binding"}, {"measurement": "association of PHF1 Tudor in pull-down", "setting": "GST-fusion PHF1 Tudor", "value": "associated most strongly"}]}, {"molecule": "B1", "values": [{"measurement": "global level of H3K27me3", "setting": "HEK293T cells", "value": "decrease in the global level of H3K27me3"}, {"measurement": "H3K27me3 levels at MYT1", "setting": "[2]", "value": "substantially reduced"}]}, {"molecule": "B2", "values": [{"measurement": "global level of H3K27me3", "setting": "HEK293T cells", "value": "no effect on the H3K27me3 level"}]}, {"molecule": "B3", "values": [{"measurement": "global level of H3K27me3", "setting": "HEK293T cells", "value": "no effect on the H3K27me3 level"}]}, {"molecule": "B4", "values": [{"measurement": "H3K27me3 level at HoxA4 and HoxA11", "setting": "[3]", "value": "comparable H3K27me3 level"}, {"measurement": "H3K27me3 signal at Oct4 and Nanog", "setting": "[3]", "value": "reproducible decrease of the H3K27me3 signal"}]}]}
